Reference: ChEMBL document CHEMBL4265908, “Structure-activity and structure-property relationships of novel Nrf2 activators with a 1,2,4-oxadiazole core and their therapeutic effects on acetaminophen (APAP)-induced acute liver injury” (Eur J Med Chem, 2018)
Activity calls are given as the source filed them. No cut-off for these calls is given here.

Assays:
[1] = target: T1, Nuclear factor erythroid 2-related factor 2 (Homo sapiens) (UniProt Q16236); test: Activation of Nrf2 in human HepG2-ARE-C8 cells assessed as induction of ARE-mediated luciferase activity at 0.01 uM after 24 hrs by luciferase reporter gene assay relative to control; format: cell-based
T1 sequence (whole entry): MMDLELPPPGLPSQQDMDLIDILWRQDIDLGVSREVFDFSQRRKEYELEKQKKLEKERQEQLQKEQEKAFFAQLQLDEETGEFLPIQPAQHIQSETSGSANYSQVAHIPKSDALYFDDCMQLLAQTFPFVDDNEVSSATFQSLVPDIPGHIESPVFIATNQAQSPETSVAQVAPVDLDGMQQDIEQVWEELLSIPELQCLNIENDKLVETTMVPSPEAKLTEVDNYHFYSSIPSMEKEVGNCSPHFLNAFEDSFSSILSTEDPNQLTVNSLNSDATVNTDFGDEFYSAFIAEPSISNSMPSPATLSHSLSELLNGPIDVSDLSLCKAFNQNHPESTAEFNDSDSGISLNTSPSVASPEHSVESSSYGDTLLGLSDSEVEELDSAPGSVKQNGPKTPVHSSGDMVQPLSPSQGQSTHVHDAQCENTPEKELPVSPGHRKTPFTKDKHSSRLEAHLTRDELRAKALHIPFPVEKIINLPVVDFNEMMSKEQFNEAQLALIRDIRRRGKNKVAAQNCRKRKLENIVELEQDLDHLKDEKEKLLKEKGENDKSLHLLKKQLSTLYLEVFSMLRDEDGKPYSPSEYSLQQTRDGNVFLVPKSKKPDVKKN
Method in brief: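 HepG2-ARE-C8 cells stably carrying ARE-luciferase, grown in DMEM with 10% FBS at 37 °C and 5% CO2. Seeded at 5 × 10^4 cells/well, left overnight, then given compound diluted from a 10 mM DMSO stock for 24 h. Cells lysed and luciferase read as RLU. Inductivity = (RLUtest − RLUblank)/(RLUcontrol − RLUblank), with DMSO as control. Mean ± SEM of three experiments.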

[2] = target: T1, Nuclear factor erythroid 2-related factor 2 (Homo sapiens); test: Activation of Nrf2 in human LO2 cells cotreated with Nrf2 siRNA assessed as increase in GCLM mRNA expression level at 20 uM by qRT-PCR analysis; format: cell-based
Method in brief: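 LO2 cells plated at 7 × 10^5 per 60 mm dish and transfected with 50 nM Nrf2 siRNA (scrambled siRNA as control). After 24 h, fresh medium was added and cells grown a further 48 h. Then 20 μM compound for 12 h. Nrf2, NQO1, GCLM and HO-1 mRNA measured by qRT-PCR, normalized to GAPDH, as fold over control.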

[3] = system: L02; test: Hepatoprotective activity against APAP-induced cell injury in human LO2 cells assessed as increase in cell viability at 20 uM pretreated for 24 hrs followed by APAP treatment measured after 24 hrs by MTT assay; format: functional
Method in brief: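 LO2 cells plated for 12 h and pretreated for 24 h with 5, 10 or 20 μM compound. One arm was first transfected with 50 nM Nrf2 siRNA before receiving 20 μM compound. Medium then replaced with medium containing 8 mM APAP for 24 h. Viability by MTT at A570. Mean ± SD of three experiments.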

[4] = system: Mus musculus; test: In vivo activation of Nrf2 in APAP-induced liver injury in C57BL/6 mouse assessed as increase in HO-1 protein expression level at 10 to 100 mg/kg, ip administered for 7 consecutive days followed by APAP challenge 1 hr post last compound dose and measured after 24 hrs by Western blot analysis; format: functional, organism-based
Method in brief: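 Female C57BL/6 mice (20–25 g, n = 10/group) received 10, 50 or 100 mg/kg/day ip in saline for 7 days. One hour after the last dose they received APAP 300 mg/kg in saline. Killed 24 h later. Serum ALT/AST by kit. Liver homogenates (pH 7.0 phosphate) used for GSH (A420, μmol/g protein), GST (A412, U/mg protein) and SOD. Liver also analyzed by western blot (β-actin normalized), qRT-PCR (GAPDH normalized) and H&E.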

With `Cc1ccc(-c2noc(-c3ccc(F)c(F)c3)n2)cn1` the Activity [1] was 2.75, the Activity [2] was “Active” and the Activity [3] was 80%. The Activity [4] was “Active”.
